Data from publication PMC3217094 (DNA repair, 2011).
Values joined by “and” are separate entries in the source; they are usually repeats but may differ in a detail not shown here. Equal values may be shown once. Read-outs that look alike come from different tables or passages of the source. {FAM} = fluorescein (FAM) label

What was measured:
AGT [1] = molecular target: T1, AGT (Homo sapiens, UniProt P16455); assay: Binding of free dye to AGT detected by fluorescence anisotropy
T1 sequence (P16455 with tags, fused parts or gaps limits assumed): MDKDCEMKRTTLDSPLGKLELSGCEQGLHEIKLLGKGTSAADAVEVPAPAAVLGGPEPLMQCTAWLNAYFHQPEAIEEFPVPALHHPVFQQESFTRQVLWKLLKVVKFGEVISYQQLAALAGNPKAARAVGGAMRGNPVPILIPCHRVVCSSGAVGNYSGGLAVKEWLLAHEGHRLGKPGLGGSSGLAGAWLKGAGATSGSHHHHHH
In short: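 Each step equilibrated 1 h at 4°C before reading anisotropy, with emission intensity also recorded. Fractional saturation Y = (A − A0)/(Amax − A0), where A0 is dye without protein and Amax the saturated complex, plotted against AGT concentration.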

AGT [2] = molecular target: T1, AGT; assay: DNA alkyltransferase assay; type: biochemical
benzyl-AGT [3] = molecular target: T2, benzyl-AGT (Homo sapiens, UniProt P16455, A204H/G205H/N207H/P202H/P203H/R206H); assay: Mobility shift titration of 32P-labeled 24-mer DNA with benzyl-AGT; type: binding; settings: AGT modified with O^6-benzylguanine
T2 sequence (P16455 with tags, fused parts or gaps): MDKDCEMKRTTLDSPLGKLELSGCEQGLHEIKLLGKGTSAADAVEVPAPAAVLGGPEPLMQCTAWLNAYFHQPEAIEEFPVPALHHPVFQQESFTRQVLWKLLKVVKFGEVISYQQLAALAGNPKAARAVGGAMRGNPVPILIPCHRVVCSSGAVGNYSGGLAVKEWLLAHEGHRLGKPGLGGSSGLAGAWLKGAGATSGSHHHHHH

AGT [4] = molecular target: T1, AGT; assay: Sedimentation equilibrium analysis of AGT-DNA complexes; type: binding; settings: mean ± SEM for ≥3 determinations, 4°C
AGT [5] = molecular target: T1, AGT; settings: AGT binding single-stranded DNA; for Hill coefficient (n) from anisotropy measurements / Hill coefficient (n) from intensity measurements: 4°C; for Ka from anisotropy measurements: apparent association constant
AGT [6] = molecular target: T1, AGT; assay: Mobility shift assay: inhibition of AGT DNA binding; settings: IC50 for inhibition of DNA binding
benzyl-AGT [7] = molecular target: T2, benzyl-AGT; assay: Binding of FAM to benzyl-AGT detected by fluorescence anisotropy
[8] = molecular target: T3, O6-alkylguanine-DNA alkyltransferase (AGT, MGMT) (human, UniProt P16455 1-201); assay: fluorescence anisotropy
[9] = molecular target: T3, O6-alkylguanine-DNA alkyltransferase …; assay: fluorescence anisotropy; remark: listed apart in the source
[10] = molecular target: T3, O6-alkylguanine-DNA alkyltransferase …; assay: fluorescence anisotropy; remark: listed apart in the source
[11] = molecular target: T3, O6-alkylguanine-DNA alkyltransferase …; assay: fluorescence anisotropy; remark: listed apart in the source

In the case of `O=S(=O)(O)c1cccc2c(-c3ccc(Nc4ccccc4)c4c(S(=O)(=O)O)cccc34)ccc(Nc3ccccc3)c12` [Bis-ANS, 4,4′-bis(phenylamino)-[1,1′-Binaphthalene]-5,5′-disulfonic acid], the Kd (AGT [1]) is reported as 33.1 µM and the IC50 (AGT [2]) is reported as 48.6 µM.

With `Nc1nc(OCc2ccccc2)c2nc[nH]c2n1` [O^6-benzylguanine] the “DNA binding of treated AGT” value (benzyl-AGT [3]) was “fully-competent in DNA binding”, the “apparent stoichiometry n of DNA binding” value (benzyl-AGT [3]; duplex 24mer DNA) was 5.5 ± 0.2 and the “residual AGT activity in DNA repair after treatment” value (AGT [2]; AGT modified with O^6-benzylguanine (37°C, 50mM Tris, pH 7.6, 1mM EDTA, 5 mM DTT)) was under 1%.

With `Nc1nc2c(ncn2[C@@H]2O[C@H](COP(=O)(O)O)[C@@H](O)[C@H]2O)c(=O)[nH]1` [5′-GMP, guanosine 5′ monophosphate] the IC50 (AGT [2]) was 34.6 µM.

In the case of “Unmodified 16-mer Oligo A: 5′- AGT CAG TCA GTC AGT C -3′ (DNA AGTCAGTCAGTCAGTC; unmodified DNA)”, the “Stoichiometry of saturated AGT-DNA complex” value (AGT [4]) is reported as 3.86 ± 0.08.

In the case of “3′-(FAM)-26-mer Oligo F: 5′- AGTCAGTCAGTCAGTCAGTCAGTCAG(FAM) -3′ (DNA AGTCAGTCAGTCAGTCAGTCAGTCAG; DNA, 3' {FAM}, backbone not given here)”, the “Stoichiometry of saturated AGT-DNA complex” value (AGT [4]) is reported as 6.38 ± 0.21, the “Hill coefficient (n) from anisotropy measurements” value (AGT [5]) is reported as 2.13 ± 0.14 and the “Hill coefficient (n) from intensity measurements” value (AGT [5]) is reported as 3.33 ± 0.27. The “Ka from anisotropy measurements” value (AGT [5]) was 3.30 ± 0.12 × 10^5 M^−1.

For `O=C(O)c1ccc(C(=O)O)c(-c2c3ccc(=O)cc-3oc3cc(O)ccc23)c1` [FAM, 6-Carboxyfluorescein], the Kd (AGT [1]; Kd, apparent, from fluorescence anisotropy data, single-site (1:1) fit, unmodified AGT, 4°C, no DNA) was 13 µM and 12.7 µM, the “apparent binding affinity K (Ka)” value (AGT [1]; fluorescence anisotropy, Eq. 5 with n = 1, 4°C) was 7.84 ± 0.24 × 10^4 M^−1 and 7.8 × 10^4 M^−1 and the IC50 (AGT [6]; duplex 24mer 0.17μM, AGT 3.9μM, 20°C) was 76.3 µM. The IC50 (AGT [6]; electrophoretic analysis, approximate value) was about 76 µM, the “concentration sufficient to completely inhibit AGT activity” value (AGT [2]) was 1.8 mM and the Kd (benzyl-AGT [7]) was 82.2 µM.

“Unmodified 26-mer: 5′- AGTCAGTCAGTCAGTCAGTCAGTCAG -3′ (DNA AGTCAGTCAGTCAGTCAGTCAGTCAG; unmodified DNA)” was tested, and the “Stoichiometry of saturated AGT-DNA complex” value (AGT [4]) was 5.89 ± 0.07.

Work on `Cc1ccc2c(c1)sc(-c1ccc(N(C)C)cc1)[n+]2C` [ThT, Thioflavin T] yielded an IC50 (AGT [2]) of 217 µM.

With “5′-(FAM)-26-mer Oligo F: 5′- (FAM)AGTCAGTCAGTCAGTCAGTCAGTCAG -3′ (DNA AGTCAGTCAGTCAGTCAGTCAGTCAG; DNA, 5' {FAM}, backbone not given here)” the “Stoichiometry of saturated AGT-DNA complex” value (AGT [4]) was 6.59 ± 0.20, the “Hill coefficient (n) from anisotropy measurements” value (AGT [5]) was 2.02 ± 0.17 and the “Hill coefficient (n) from intensity measurements” value (AGT [5]) was 2.92 ± 0.62. The “Ka from anisotropy measurements” value (AGT [5]) was 3.33 ± 0.15 × 10^5 M^−1.

AGTCAGTCAGTCAGTC (ssDNA) [3'-FAM-Oligo A] showed a Ka [8] of 282000 M⁻¹.

AGTCAGTCAGTCAGTCAGTCAGTCAG (ssDNA) [3'-FAM-Oligo F] showed a Ka [9] of 330000 M⁻¹.

Molecule AGTCAGTCAGTCAGTCAGTCAGTCAG (ssDNA) [5'-FAM-Oligo F] has a Ka [10] of 333000 M⁻¹.

With AGTCAGTCAGTCAGTC (ssDNA) [5'-FAM-Oligo A] the Ka [11] was 295000 M⁻¹.
